This passage reports inhibition and IC50 results from ChEMBL document CHEMBL1208775, “Synthesis and vasodilative activity of tanshinone IIA derivatives” (Bioorg Med Chem Lett, 2010).

Test [1] has as its system Thoracic aorta. As to the kind of experiment: Vasodilatory activity in Wistar rat endothelium-intact thoracic aorta assessed as inhibition of norepinephrine-induced contraction at 100 uM after 20 mins by organ-bath technique. The test is classed as functional. An outline of the steps:
(§1)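 Rat aortic rings in Krebs-Henseleit solution, equilibrated 2 h at 1.5 g basal tension with bath changes every 20 min. Endothelium taken as intact when acetylcholine (1 × 10^-5 mmol) relaxed norepinephrine-precontracted rings by more than 80%. Rings were precontracted with norepinephrine bitartrate (1 × 10^-6 mM) before compound addition. Response is expressed as percent of maximal control norepinephrine contraction. Mean ± SEM, paired t-test.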

For test [2], the system named is Thoracic aorta. As to the kind of experiment: Vasodilatory activity in Wistar rat endothelium-intact thoracic aorta assessed as inhibition of norepinephrine-induced contraction after 20 mins by organ-bath technique. The test is classed as functional, tissue-based. An outline of the steps: as §1

Consider `Cc1coc2c1C(=O)C(=O)c1c-2ccc2c1CCCC2(C)C` [TANSHINONE IIA], for which the inhibition at 100 µM in the test with Thoracic aorta [1] was 2.92%. Still for that read-out and setting: the figure for `Cc1c(C(c2ccccc2)c2oc3c(c2C)C(=O)C(=O)c2c-3ccc3c2CCCC3(C)C)oc2c1C(=O)C(=O)c1c-2ccc2c1CCCC2(C)C` is 2.95%. Turning to `Cc1c(C(c2cccc(Cl)c2)c2oc3c(c2C)C(=O)C(=O)c2c-3ccc3c2CCCC3(C)C)oc2c1C(=O)C(=O)c1c-2ccc2c1CCCC2(C)C`, the inhibition at 100 µM with Thoracic aorta [1] is 56%. Moreover, in the test with Thoracic aorta [2], the IC50 is 260 µM and the inhibition result was “Dose-dependent effect”.

As to `COc1cc(C(c2oc3c(c2C)C(=O)C(=O)c2c-3ccc3c2CCCC3(C)C)c2oc3c(c2C)C(=O)C(=O)c2c-3ccc3c2CCCC3(C)C)ccc1O`, the inhibition at 100 µM with Thoracic aorta [1] came out at 42.8%. Also, in the test with Thoracic aorta [2], the IC50 amounted to 130 µM and the inhibition result was “Dose-dependent effect”.

`COc1ccc(C(c2oc3c(c2C)C(=O)C(=O)c2c-3ccc3c2CCCC3(C)C)c2oc3c(c2C)C(=O)C(=O)c2c-3ccc3c2CCCC3(C)C)cc1`: the inhibition at 100 µM with Thoracic aorta [1] was found to be 11%. Take `CC(CO)C1=C(O)C(=O)c2c(ccc3c2CCCC3(C)C)C1=O` (stereo not given): in the test on Thoracic aorta [1], the inhibition at 100 µM is 59.2%. For the same molecule, in the test with Thoracic aorta [2], the IC50 came out at 480 µM and the inhibition result is “Dose-dependent effect”. In the case of `Cc1c(C(c2ccccc2Cl)c2oc3c(c2C)C(=O)C(=O)c2c-3ccc3c2CCCC3(C)C)oc2c1C(=O)C(=O)c1c-2ccc2c1CCCC2(C)C`, in the test with Thoracic aorta [1], the inhibition at 100 µM is -29.2%. On the same count and under the same terms, as for `Cc1c(C(c2ccc(O)cc2)c2oc3c(c2C)C(=O)C(=O)c2c-3ccc3c2CCCC3(C)C)oc2c1C(=O)C(=O)c1c-2ccc2c1CCCC2(C)C`, the figure is 15.2%; as for `Cc1c(C(c2ccc(Cl)cc2)c2oc3c(c2C)C(=O)C(=O)c2c-3ccc3c2CCCC3(C)C)oc2c1C(=O)C(=O)c1c-2ccc2c1CCCC2(C)C`, 1%.

With `Cc1c(C(c2ccc([N+](=O)[O-])cc2)c2oc3c(c2C)C(=O)C(=O)c2c-3ccc3c2CCCC3(C)C)oc2c1C(=O)C(=O)c1c-2ccc2c1CCCC2(C)C`, the inhibition at 100 µM in the test on Thoracic aorta [1] worked out at 11.4%. Same read-out and setting: the figure for `Cc1c(Br)oc2c1C(=O)C(=O)c1c-2ccc2c1CCCC2(C)C` is 4.24%.

For `Cc1c(C(c2ccc([S+](C)[O-])cc2)c2oc3c(c2C)C(=O)C(=O)c2c-3ccc3c2CCCC3(C)C)oc2c1C(=O)C(=O)c1c-2ccc2c1CCCC2(C)C` (stereo not given), the inhibition at 100 µM in the test on Thoracic aorta [1] is 10.3%.

Regarding `Cc1c(C(c2ccc(O)c(O)c2)c2oc3c(c2C)C(=O)C(=O)c2c-3ccc3c2CCCC3(C)C)oc2c1C(=O)C(=O)c1c-2ccc2c1CCCC2(C)C`, the inhibition at 100 µM with Thoracic aorta [1] is -0.86%. The same measure, in the same setting: as for `Cc1c(C(c2cccc([N+](=O)[O-])c2)c2oc3c(c2C)C(=O)C(=O)c2c-3ccc3c2CCCC3(C)C)oc2c1C(=O)C(=O)c1c-2ccc2c1CCCC2(C)C`, the figure is 18.8%.
